Bioassay records deposited in PubChem BioAssay by several laboratories.
Most compounds without a hit are left out; they make up all but 5.9% or so of the library.
hDAT+cocaine: modulates human dopamine transporter uptake under cocaine | Q01959 | LLC-PK1 hDAT cells, [14C]-dopamine uptake with cocaine IC80; actives deviate in either direction | B-score at 10 µM | actives 1.3% (n = 110,000);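 active = Z score or B-score, a plate-position-corrected score, falls beyond the plate's 99.7% confidence bounds, in either direction; inactive = both scores lie inside the 99.7% bounds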
Measles CPE: protection of cells from measles virus; protection (pct of control), % at 4 µM; actives 1.5% (n = 140,000); Measles virus-infected cells, CPE protection, absorbance; in the data active = protection mostly above about 24%, no sharp cut-off; inactive = mostly below about 26%
Cav32 inh: human Cav3.2 channel inhibition, primary screen; B-score at 10 µM; O95180; Cav3.2-expressing cells, Fluo-4 calcium fluorescence FDSS; active compounds read low; actives 4% (n = 100,000);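 active = single-dose well whose peak fluorescence ratio is a statistical outlier from its plate by either plate-standardised score or position-corrected B-score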
PTK2B oligo ant: Pyk2 (human) oligomerization antagonism; Q293 cells, Pyk2 FERM NanoBiT luminescence; active compounds read low; z-score (the deposit names both 25 µM and 10 µM); Q14289; actives 0.83% (n = 99,000); AID 1347419;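 active = Z-score of -3 or lower, scaled per plate to the spread of control and sample wells; inactive = z-score above -3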;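 note: negative z-score means lost luminescence so less FERM oligomerization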
Rev-RRE block: inhibitors of HIV-1 Rev-RRE RNA interaction; P05866; Rev peptide-RRE RNA binding, FRET; inhibition, % at 8 µM; actives 0.79% (n = 97,000); AID 704;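 active = inhibition above the screen-wide mean plus 3 SD, cut at about 35% in these data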
Target sequence (P05866 whole entry, looked up): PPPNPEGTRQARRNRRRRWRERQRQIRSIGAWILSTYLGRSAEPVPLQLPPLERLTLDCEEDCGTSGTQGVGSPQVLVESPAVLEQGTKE
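Assay system: Rev peptide and RRE RNA, both fluorescently labelled; times: 5 min preincubation and 15 min binding, 25 °C; detection: FRET, ex 480 nm, em 540 and 671 nm; read-out basis: % inhibition from 671/540 nm acceptor-to-donor ratio, scaled between controls; benchmarks: DMSO low control, neomycin B high control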
Phagocytosis inh: inhibitors of macrophage phagocytosis | J774A.1 macrophage IgG-bead phagocytosis, imaging | inhibition, % at 5 µM | actives 0.07% (n = 110,000) | AID 1029;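 active = inhibition above the mean of the plate negative controls plus 5 SD, cut at about 13% in these data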;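 note: phagocytic index as fraction of beads internalized from green versus red external bead signal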
Numbers stand for hits; i = inactive; nt = not tested or not shown.

SMILES | hDAT+cocaine | Measles CPE | Cav32 inh | PTK2B oligo ant | Rev-RRE block | Phagocytosis inh
Cn1c(=O)c2c(nc(SCc3ccccc3)n2Cc2ccc(Cl)cc2)n(C)c1=O | i | i | -4.4 | i | i | nt
CC1CCc2c(sc3nc(CN4CCN(S(=O)(=O)c5ccccc5[N+](=O)[O-])CC4)[nH]c(=O)c23)C1 (configuration not stated) | nt | i | nt | nt | nt | i
CCS(=O)(=O)N1CCN(S(=O)(=O)c2ccccc2)CC1 | -9.6 | i | i | i | i | nt
CC1CCCC(NC(=S)NC(=O)c2ccccc2Br)C1C (configuration not stated) | nt | i | nt | nt | nt | i
COc1ccc(C(=O)OCC(=O)Nc2ccc(F)c(F)c2F)cc1OC | i | i | i | i | i | nt
CCC(C)[C@H](N)c1cn([C@@H](CCCCN)C(=O)N2CCNCC2)nn1 (some centres not stated) | i | nt | i | nt | nt | nt
Cc1c(NC(=O)c2c(N)n(-c3ccccc3)c3nc4ccccc4nc23)c(=O)n(-c2ccccc2)n1C | nt | 59 | nt | nt | nt | i
N/C(Cc1ccc([N+](=O)[O-])cc1)=N\OC(=O)C(c1ccccc1)c1ccccc1 | i | i | -3.38 | i | i | i
COc1ccc(OCc2nc(C#N)c(N3CCN(c4ccc(OC)cc4)CC3)o2)cc1 | i | i | -4.5 | nt | i | nt
Cc1cc(NC(c2ccc(Cl)cc2)c2ccc3cccnc3c2O)no1 (configuration not stated) | i | i | -4.1 | i | i | i
O=C(c1ccccc1)N1CC(COc2ccccc2)OC(c2ccco2)O1 (configuration not stated) | i | i | -4.03 | i | i | nt
Cc1ccc(S(=O)(=O)n2c3ccc(F)cc3c3nc(C)sc32)cc1 | nt | i | nt | nt | nt | i
CCCCCCCCCCn1c2c(c(=N)c3c1CCC3)CCC2 | i | i | -7 | i | i | nt
Cc1noc(C)c1S(=O)(=O)NCCN1CCN(c2ccccc2)CC1 | i | i | i | i | i | i
CCCNC(=O)c1c(N)n(-c2cccc(OC)c2)c2nc3ccccc3nc12 | i | i | i | i | i | nt
CCOC(=O)c1ccc(N2C(=O)c3n[nH]c(C)c3C2c2ccccc2)cc1 (configuration not stated) | i | i | i | -3.1 | i | i
CCS(=O)(=O)NCc1csc(C)n1 | i | i | i | i | nt | i
Cc1nn(C(C)(C)C)c(OC(=O)c2cccs2)c1Sc1ccccc1 | i | i | -5.2 | i | i | i
CCc1cc(/C(Cc2csc(C)n2)=N/O)c(O)cc1O | i | i | -5.22 | i | i | i
Oc1nc(Nc2cccc(Cl)c2)sc1/C=C1\C=Nc2ccccc21 | nt | i | nt | nt | nt | i
Cc1cccc(S(=O)(=O)c2c(N)n(/N=C/c3ccccc3)c3nc4ccccc4nc23)c1 | i | 59.5 | i | i | i | i
CCN(c1ccc(NC(=O)COC(=O)c2ccc3ccccc3n2)cc1)C(C)C | -2.8 | i | i | i | i | nt
COc1ccc(-c2cc(C(F)F)n3ncc(C(=O)N4CCCCC4)c3n2)cc1 | 2.6 | i | i | i | i | nt
N#CC1=C(N)C(C#N)(C#N)[C@H](c2c(F)cccc2F)[C@H]2CC3(CC=C12)OCCO3 | i | i | i | i | 56 | i
Cc1cc(C(=O)Oc2cccnc2)ccc1[N+](=O)[O-] | nt | i | nt | nt | nt | i
SMILES | hDAT+cocaine | Measles CPE | Cav32 inh | PTK2B oligo ant | Rev-RRE block | Phagocytosis inh
CCN(c1ccc(NC(=O)COC(=O)c2ccc(C)c(S(=O)(=O)N3CCOCC3)c2)cc1)C(C)C | i | i | i | i | i | i
c1ccc(C(c2nnnn2C2CCCC2)N2CCN(c3nc4ccccc4s3)CC2)cc1 (configuration not stated) | i | i | -8.2 | i | i | nt
N#Cc1nc(COc2ccccc2Cl)oc1N1CCCCCC1 | i | i | i | nt | i | nt
CCOC(=O)C1=C(c2ccccc2)OC(N)=C(C#N)C1C1CCCCC1 (configuration not stated) | -1.7 | i | i | i | i | nt
CCOc1ccc2nc(NS(=O)(=O)Cc3ccccc3)sc2c1 | i | i | i | i | i | i
CC[C@@H](C)C(NC(=O)OC(C)(C)C)c1cn([C@@H](Cc2cc3ccccc3[nH]2)C(=O)N2CCN(C(=O)OC(C)(C)C)CC2)nn1 (some centres not stated) | i | nt | i | nt | nt | nt
O=C(CN1C(=O)c2ccccc2C1=O)Nc1sc2c(c1C(=O)NCc1ccco1)CCCC2 | i | 61.7 | i | i | i | nt
Cc1ccccc1-n1c(O)c(/C=N/N2CCCCC2c2cccnc2)c(=O)[nH]c1=O (configuration not stated) | nt | i | nt | nt | nt | i
C=CCn1c(SCc2ccccc2)nnc1-c1cccnc1 | i | i | i | i | i | i
CC(C)C(=O)Nc1cccc(-c2cnc3ccccc3n2)c1 | 2.7 | i | i | i | i | i
CN(Cc1ccc(-n2cccn2)cc1)C(=O)c1cnn2c1NC(c1ccco1)CC2C(F)(F)F (configuration not stated) | i | i | -7.6 | i | i | i
CCOC(=O)c1ccc(N2C(=O)c3n[nH]c(C)c3C2c2ccc(O)cc2)cc1 (configuration not stated) | i | i | i | i | i | i
NC(=O)SCC(=O)Nc1cccc(Cl)c1 | i | i | -5.4 | i | i | i
Cc1ccc(NC(=O)CCNS(=O)(=O)c2cc(Br)cnc2N)cc1Cl | nt | i | nt | i | nt | i
COc1ccccc1S(=O)(=O)Cc1ccc(C(=O)NC2CCCCC2)o1 | nt | nt | nt | i | i | i
COC(=O)C1=C[C@@H](C(=O)OC)[C@@H]2C3=C(C(=O)[C@@]2(C)NC(=O)c2ccccc2)[C@H](c2ccccc2)[C@@H]2C(=O)NC(=O)[C@@H]2[C@@H]3C1 | i | nt | i | nt | nt | nt
O=C(N/N=C/c1cccs1)c1ccccn1 | i | 42 | i | i | i | i
CCOc1ccc(/C=C2/SC(=O)NC2=S)cc1 | nt | i | nt | i | nt | i
CCn1c(SCC(=O)Nc2nc(-c3ccc(C)cc3)cs2)nnc1-c1ccccc1 | i | i | i | i | i | i
O=C(Nc1cccc(-c2csc(-c3ccccc3)n2)c1)c1cccs1 | i | i | i | i | i | i
Cc1nn(C)cc1/C=C1\SC(=S)NC1=O | i | i | i | i | i | i
NC(=O)c1ccsc1NC(=O)CSc1ccccc1F | i | i | i | i | i | i
O=C(NCC1CCCO1)c1ccccc1 (configuration not stated) | i | i | i | i | i | i
NC(=O)c1ccc(-n2nnnc2SCC(=O)Nc2ccc(N3CCOCC3)c(Cl)c2)cc1 | i | 32 | i | i | i | i
NC(=O)C1CCN(C(c2ccccc2)c2nnnn2C2CCCC2)CC1 (configuration not stated) | i | i | i | i | i | nt
O=C(NCCCN1CCN(c2cccc(Cl)c2)CC1)C1(S(=O)(=O)c2ccc(Cl)cc2)CC1 | i | i | -6.9 | i | i | i
